# Reference: ChEMBL document CHEMBL1157474, “[11C]cyclopropyl-FLB 457: a PET radioligand for low densities of dopamine D2 receptors” (Bioorg Med Chem, 2008)
# Key:
# [1] = tested on: Macaca fascicularis; test: Binding affinity to dopamine D2 receptor in iv dosed cynomolgus monkey brain cerebellum pretreated with raclopride by PET; assay type: organism-based; details: tested as the 11C-labelled form
# [2] = tested on: Macaca fascicularis; test: Binding affinity to dopamine D3 receptor in iv dosed cynomolgus monkey brain cerebellum pretreated with raclopride by PET; assay type: organism-based; details: tested as the 11C-labelled form
# [3] = biological target: D(2) dopamine receptor (Homo sapiens, UniProt P14416); test: Binding affinity to dopamine D2 receptor
# Sequence of D(2) dopamine receptor (P14416 whole entry): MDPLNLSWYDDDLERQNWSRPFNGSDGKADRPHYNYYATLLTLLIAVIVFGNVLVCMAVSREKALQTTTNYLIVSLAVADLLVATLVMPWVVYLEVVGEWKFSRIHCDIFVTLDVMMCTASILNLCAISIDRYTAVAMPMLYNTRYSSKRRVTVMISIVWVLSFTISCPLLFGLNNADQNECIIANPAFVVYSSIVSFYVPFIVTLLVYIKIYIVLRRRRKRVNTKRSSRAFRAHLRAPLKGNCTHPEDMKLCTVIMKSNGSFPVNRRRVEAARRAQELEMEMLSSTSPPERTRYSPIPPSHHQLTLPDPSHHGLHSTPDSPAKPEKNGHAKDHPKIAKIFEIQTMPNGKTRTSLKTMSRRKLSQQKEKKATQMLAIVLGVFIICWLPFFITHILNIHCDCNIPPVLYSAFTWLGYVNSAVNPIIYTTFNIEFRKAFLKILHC
# [4] = Ratio of drug uptake in cerebellum to thalamus in iv dosed cynomolgus monkey by PET; assay type: ADME, organism-based, Macaca fascicularis; details: in vivo
# [5] = Ratio of drug uptake in cerebellum to frontal cortex in iv dosed cynomolgus monkey by PET; assay type: ADME, organism-based, Macaca fascicularis; details: in vivo
# [6] = Protein binding in cynomolgus monkey plasma at 10 MBq in presence of raclopride; assay type: ADME, cell-free, Macaca fascicularis; details: read-out: PPB (converted)
# Procedure, shortened: (§1)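 Monkey plasma (baseline or after raclopride pretreatment) mixed with tracer (~10 MBq) for 10 min at room temperature, then ultrafiltered (YM-30 membrane) by centrifugation; filtrate counted versus incubate. Duplicates; corrected for membrane binding using 0.9% NaCl controls.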
# [7] = Lipophilicity, log D at pH 7.4 by shake flask method; assay type: physicochemical; details: buffer
# Procedure, shortened: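 Shake-flask logD at pH 7.4: tracer in 1-octanol/phosphate buffer (pH 7.4), shaken 3 min; buffer replaced and repeated. Four octanol portions re-extracted with buffer (vortex 2 min, centrifuge 4 min at 2000 x g); both layers counted; D = octanol cpm/mL over buffer cpm/mL.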
# [8] = Metabolic stability in cynomolgus monkey plasma after 45 mins; assay type: ADME, cell-free, Macaca fascicularis; details: read-out: Stability
# Procedure, shortened: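 Monkey femoral vein blood drawn at 4, 15, 30, 45 min post-injection; plasma deproteinized with acetonitrile, centrifuged at 2000 x g, supernatant run on reverse-phase C18 radio-HPLC with acetonitrile/0.01 M phosphoric acid gradient, 6 mL/min; parent fraction versus polar metabolites; recovery checked by NaI well counting.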
# [9] = Ratio of drug uptake in cerebellum to pallidum in iv dosed cynomolgus monkey after 84 mins by PET; assay type: ADME, organism-based, Macaca fascicularis; details: in vivo, 1.4 h
# Procedure, shortened: (§2)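 Baseline PET in ketamine/xylazine-anaesthetized cynomolgus monkeys after i.v. bolus of 56.2 ± 0.2 MBq tracer, scanned to 93 min. Regional radioactivity expressed as %SUV; region-to-cerebellum ratios taken at 84 min, cerebellum serving as reference region for free plus non-specific binding.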
# [10] = Ratio of drug uptake in cerebellum to temporal cortex in iv dosed cynomolgus monkey by PET; assay type: ADME, organism-based, Macaca fascicularis; details: in vivo
# [11] = tested on: Brain; test: Drug uptake in iv dosed cynomolgus monkey brain after 7.5 mins by PET; assay type: ADME, organism-based, Macaca fascicularis; details: in vivo, 0.125 h
# Procedure, shortened: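 Ketamine/xylazine-anaesthetized cynomolgus monkeys given 56.2 ± 0.2 MBq [11C] tracer i.v. bolus over 5 sec into sural vein; 3D PET to 93 min. Whole-brain %ID = whole-brain ROI radioactivity concentration × ROI volume (~65 mL) / injected radioactivity × 100, plotted versus time; brain activity assumed unchanged radioligand.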
# [12] = Ratio of drug uptake in cerebellum to caudate nucleus in iv dosed cynomolgus monkey after 84 mins by PET; assay type: ADME, organism-based, Macaca fascicularis; details: in vivo, 1.4 h; procedure, shortened: as §2
# [13] = Ratio of drug uptake in cerebellum to parietal cortex in iv dosed cynomolgus monkey by PET; assay type: ADME, organism-based, Macaca fascicularis; details: in vivo
# [14] = Ratio of drug uptake in occipital cortex to cerebellum in iv dosed cynomolgus monkey by PET; details: in vivo
# [15] = Ratio of drug uptake in cerebellum to putamen in iv dosed cynomolgus monkey after 84 mins by PET; assay type: ADME, organism-based, Macaca fascicularis; details: in vivo, 1.4 h; procedure, shortened: as §2
# [16] = Protein binding in cynomolgus monkey plasma at 10 MBq; assay type: ADME, cell-free, Macaca fascicularis; details: read-out: PPB (converted); procedure, shortened: as §1
structure (smiles),measurement,setting,value
COc1cc(Br)cc(C(=O)NC[C@@H]2CCCN2CC2CC2)c1OC,Activity,[1],50%
same,Activity,[2],50%
CCN1CCC[C@H]1CNC(=O)c1cc(Br)cc(OC)c1OC,Ki,[3],3 pM
COc1cc(Br)cc(C(=O)NC[C@@H]2CCCN2CC2CC2)c1O[11CH3],Ratio,[4],3.7
same,Ratio,[5],3.24
same,fraction unbound at 10 MBq,[6],0.64
same,logD,[7],1.82
same,remaining at 0.75 h,[8],60%
same,Ratio,[9],5.4
same,Ratio,[10],2.59
same,Drug uptake,[11],4.4 %ID
same,Ratio,[12],6.6
same,Ratio,[13],2.98
same,Ratio,[14],2.08
same,Ratio,[15],7.61
same,fraction unbound at 10 MBq,[16],0.68
CCN1CCC[C@H]1CNC(=O)c1cc(Br)cc(OC)c1O[11CH3],logD,[7],1.33
